Assay [1] concerns Abutilon theophrasti. The experiment in a line: Herbicidal activity against Abutilon theophrasti (velvetleaf) assessed as growth inhibition at 75 g/ha postemergence treatment measured after 15 days by Greenhouse test. The format is functional. Particulars: post-emergence, 360 h, read-out: GI. The method in brief:
(§1)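 Postemergence greenhouse pot test. About 20 seeds per pot, sown 1-3 cm deep in clay soil (pH 6.5, 1.6% organic matter). Plants grown at 15-30 °C and 50% relative humidity. Compounds were made up as 100 g/L emulsifiable concentrates in DMF with Tween-80, then diluted in water. Dicots were sprayed at the 2-leaf stage and monocots at the 1-leaf stage. Controls were untreated and solvent-treated. Injury was scored visually after 15 days, three replicates per treatment.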

Assay [2] deals with Brassica juncea. The assay is described as follows: Herbicidal activity against Brassica juncea assessed as growth inhibition at 75 g/ha postemergence treatment measured after 15 days by Greenhouse test. The format is functional. Particulars: post-emergence, 360 h, read-out: GI. The method in brief:
as §1

Assay [3] concerns Eclipta prostrata. The assay is described as follows: Herbicidal activity against Eclipta prostrata assessed as growth inhibition at 75 g/ha postemergence treatment measured after 15 days by Greenhouse test. The assay is classed as functional. Particulars: post-emergence, 360 h, read-out: GI. The procedure, abridged:
as §1

The subject of assay [4] is Amaranthus retroflexus. The experiment in a line: Herbicidal activity against Amaranthus retroflexus assessed as growth inhibition at 75 g/ha postemergence treatment measured after 15 days by Greenhouse test. The conditions noted are these: post-emergence, 360 h, read-out: GI. The format is functional. The procedure, abridged:
as §1

Assay [5] has as its system Setaria faberi. The experiment in a line: Herbicidal activity against Setaria faberi (Giant Foxtail) assessed as growth inhibition at 75 g/ha postemergence treatment measured after 15 days by Greenhouse test. The assay is classed as functional. Particulars: post-emergence, 360 h, read-out: GI. The procedure, abridged: as §1
Assay [6] deals with Digitaria sanguinalis. The assay is described as follows: Herbicidal activity against Digitaria sanguinalis (hairy crabgrass) assessed as growth inhibition at 75 g/ha postemergence treatment measured after 15 days by Greenhouse test. The assay is classed as functional. The conditions noted are these: post-emergence, 360 h, read-out: GI. The procedure, abridged:
as §1

The subject of assay [7] is Echinochloa crus-galli. The experiment in a line: Herbicidal activity against Echinochloa crus-galli (barnyard grass) assessed as growth inhibition at 75 g/ha postemergence treatment measured after 15 days by Greenhouse test. The conditions noted are these: post-emergence, 360 h, read-out: GI. The format is functional. The method in brief: as §1
Assay [8] relates to Abutilon theophrasti. The assay is described as follows: Herbicidal activity against Abutilon theophrasti (velvetleaf) assessed as growth inhibition at 37.5 g/ha postemergence treatment measured after 15 days by Greenhouse test. Particulars: post-emergence, 360 h, read-out: GI. The assay is classed as functional. The method in brief: as §1
For assay [9], the system named is Brassica juncea. The experiment in a line: Herbicidal activity against Brassica juncea assessed as growth inhibition at 37.5 g/ha postemergence treatment measured after 15 days by Greenhouse test. The conditions noted are these: post-emergence, 360 h, read-out: GI. The format is functional. The method in brief:
as §1

Assay [10] concerns Eclipta prostrata. The experiment in a line: Herbicidal activity against Eclipta prostrata assessed as growth inhibition at 37.5 g/ha postemergence treatment measured after 15 days by Greenhouse test. The assay is classed as functional. The conditions noted are these: post-emergence, 360 h, read-out: GI. The procedure, abridged:
as §1

In assay [11] the test system is Amaranthus retroflexus. The experiment in a line: Herbicidal activity against Amaranthus retroflexus assessed as growth inhibition at 37.5 g/ha postemergence treatment measured after 15 days by Greenhouse test. The assay is classed as functional. The conditions noted are these: post-emergence, 360 h, read-out: GI. The procedure, abridged: as §1
The test system of assay [12] is Setaria faberi. The experiment in a line: Herbicidal activity against Setaria faberi (Giant Foxtail) assessed as growth inhibition at 37.5 g/ha postemergence treatment measured after 15 days by Greenhouse test. The format is functional. The conditions noted are these: post-emergence, 360 h, read-out: GI. The procedure, abridged:
as §1

Assay [13] deals with Digitaria sanguinalis. The experiment in a line: Herbicidal activity against Digitaria sanguinalis (hairy crabgrass) assessed as growth inhibition at 37.5 g/ha postemergence treatment measured after 15 days by Greenhouse test. The conditions noted are these: post-emergence, 360 h, read-out: GI. The assay is classed as functional. The procedure, abridged:
as §1

Assay [14] relates to Echinochloa crus-galli. The assay is described as follows: Herbicidal activity against Echinochloa crus-galli (barnyard grass) assessed as growth inhibition at 37.5 g/ha postemergence treatment measured after 15 days by Greenhouse test. The assay is classed as functional. Particulars: post-emergence, 360 h, read-out: GI. The procedure, abridged: as §1
Assay [15] concerns Brassica juncea. The assay is described as follows: Herbicidal activity against Brassica juncea assessed as growth inhibition at 150 g/ha postemergence treatment measured after 15 days by Greenhouse test. The conditions noted are these: post-emergence, 360 h, read-out: GI. The assay is classed as functional. The procedure, abridged:
(§2)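 Test compounds were made up as 100 g/L emulsifiable concentrates (DMF solvent, Tween-80 emulsifier) and diluted with water. About 20 seeds were sown 1–3 cm deep in clay soil (pH 6.5, 1.6% organic matter) in 9.5 cm pots, kept at 15–30 °C and 50% RH. Postemergence spray was applied to dicots at the 2-leaf stage and monocots at the 1-leaf stage. Controls were untreated and solvent-treated. Injury was scored visually at 15 days, with three replicates.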

The test system of assay [16] is Eclipta prostrata. The experiment in a line: Herbicidal activity against Eclipta prostrata assessed as growth inhibition at 150 g/ha postemergence treatment measured after 15 days by Greenhouse test. The assay is classed as functional. Particulars: post-emergence, 360 h, read-out: GI. The procedure, abridged: as §2
Assay [17] deals with Amaranthus retroflexus. The assay is described as follows: Herbicidal activity against Amaranthus retroflexus assessed as growth inhibition at 150 g/ha postemergence treatment measured after 15 days by Greenhouse test. The conditions noted are these: post-emergence, 360 h, read-out: GI. The assay is classed as functional. The procedure, abridged: as §2
Assay [18] deals with Setaria faberi. The experiment in a line: Herbicidal activity against Setaria faberi (Giant Foxtail) assessed as growth inhibition at 150 g/ha postemergence treatment measured after 15 days by Greenhouse test. The assay is classed as functional. Particulars: post-emergence, 360 h, read-out: GI. The procedure, abridged: as §2
Assay [19] has as its system Digitaria sanguinalis. The assay is described as follows: Herbicidal activity against Digitaria sanguinalis (hairy crabgrass) assessed as growth inhibition at 150 g/ha postemergence treatment measured after 15 days by Greenhouse test. The assay is classed as functional. The conditions noted are these: post-emergence, 360 h, read-out: GI. The procedure, abridged: as §2

For assay [20], the system named is Echinochloa crus-galli. The assay is described as follows: Herbicidal activity against Echinochloa crus-galli (barnyard grass) assessed as growth inhibition at 150 g/ha postemergence treatment measured after 15 days by Greenhouse test. The format is functional. The conditions noted are these: post-emergence, 360 h, read-out: GI. The method in brief:
as §2

Assay [21] has as its target T1, Protoporphyrinogen oxidase (Homo sapiens) (UniProt P50336).
T1 sequence (whole entry): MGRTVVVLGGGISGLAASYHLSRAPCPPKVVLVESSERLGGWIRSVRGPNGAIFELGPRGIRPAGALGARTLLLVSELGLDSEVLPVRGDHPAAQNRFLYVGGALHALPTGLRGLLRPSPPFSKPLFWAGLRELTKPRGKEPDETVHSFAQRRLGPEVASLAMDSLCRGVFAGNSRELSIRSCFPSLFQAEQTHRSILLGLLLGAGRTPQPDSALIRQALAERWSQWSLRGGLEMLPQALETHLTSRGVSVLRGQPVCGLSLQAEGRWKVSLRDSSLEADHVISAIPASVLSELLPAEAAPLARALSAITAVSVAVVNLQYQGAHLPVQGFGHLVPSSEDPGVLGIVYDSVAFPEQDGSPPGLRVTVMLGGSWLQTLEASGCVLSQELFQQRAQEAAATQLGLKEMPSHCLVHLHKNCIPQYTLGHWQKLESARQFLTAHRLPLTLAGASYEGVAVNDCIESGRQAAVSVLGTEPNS
The assay is described as follows: Inhibition of Homo sapiens (human) recombinant protoporphyrinogen oxidase by fluorescence detection.

The subject of assay [22] is Abutilon theophrasti. The assay is described as follows: Herbicidal activity against Abutilon theophrasti (velvetleaf) assessed as growth inhibition at 150 g/ha postemergence treatment measured after 15 days by Greenhouse test. The format is functional. The conditions noted are these: post-emergence, 360 h, read-out: GI. The procedure, abridged: as §2

The structures appear in SMILES notation.

Usually Ki stands for a dissociation constant, usually derived from enzyme kinetics or from competition with a known ligand. `COC(=O)CSc1nc2cc(N3C(=O)C4=C(CCCC4)C3=O)c(F)cc2s1`: the inhibition of growth at 75 g/ha is 80% in assay [1]; 50% in [2]; 80% in assay [3]; 80% in assay [4]; below 50% in assay [5]; 50% in [6]. For the same compound, the inhibition of growth at 75 g/ha in [7] came to 50%. Moreover, the inhibition of growth at 37.5 g/ha in assay [8] was 80%; in assay [9], 50%; in [10], 80%; in assay [11], 80%; in assay [12] it was below 50%; in assay [13] it was below 50%. Also, in assay [14], the inhibition of growth at 37.5 g/ha was below 50%. The inhibition of growth at 150 g/ha is 80% in assay [15]; 80% in [16]; 80% in [17]; 60% in [18]; 60% in assay [19]; 60% in assay [20]. In addition, the Ki in [21] is 1220 nM.

In the case of `Cc1nn(-c2cc(NS(C)(=O)=O)c(Cl)cc2Cl)c(=O)n1C(F)F` [SULFENTRAZONE], the inhibition of growth at 75 g/ha was 80% in [1]; 80% in assay [2]; 80% in assay [3]; 80% in assay [4]; below 50% in assay [5]; 50% in assay [6]. Further, the inhibition of growth at 75 g/ha in assay [7] is 50%. The inhibition of growth at 37.5 g/ha in assay [8] was 80%; in assay [9] it was 60%; in assay [10] it was 80%; in [11], 80%; in assay [12], below 50%; in [13], 50%. The inhibition of growth at 37.5 g/ha in [14] is 50%. Besides, the inhibition of growth at 150 g/ha in assay [22] is 80%; in assay [15] it was 80%; in assay [16], 80%; in assay [17], 80%; in assay [18], below 50%; in [19] it was 60%. Also, the inhibition of growth at 150 g/ha in assay [20] is 60%. Moreover, in assay [21], the Ki is 720 nM.
